Data reported in ChEMBL document CHEMBL3774374, “The Effect of Small Molecules on Sterol Homeostasis: Measuring 7-Dehydrocholesterol in Dhcr7-Deficient Neuro2a Cells and Human Fibroblasts” (J Med Chem, 2016).
Active and inactive are the calls of the source. The calls are words filed in the database; no cut-off is given here.

Assays:
[1] = molecular target: T1, Lanosterol 14-alpha demethylase (Mus musculus, UniProt Q8K0C4); test: Inhibition of 14 alpha demethylase in Dhcr7-deficient mouse Neuro2a cells assessed as increase in lanosterol levels at 1 uM by LC-MS/GC-MS analysis; assay type: cell-based
T1 sequence (Q8K0C4 whole entry): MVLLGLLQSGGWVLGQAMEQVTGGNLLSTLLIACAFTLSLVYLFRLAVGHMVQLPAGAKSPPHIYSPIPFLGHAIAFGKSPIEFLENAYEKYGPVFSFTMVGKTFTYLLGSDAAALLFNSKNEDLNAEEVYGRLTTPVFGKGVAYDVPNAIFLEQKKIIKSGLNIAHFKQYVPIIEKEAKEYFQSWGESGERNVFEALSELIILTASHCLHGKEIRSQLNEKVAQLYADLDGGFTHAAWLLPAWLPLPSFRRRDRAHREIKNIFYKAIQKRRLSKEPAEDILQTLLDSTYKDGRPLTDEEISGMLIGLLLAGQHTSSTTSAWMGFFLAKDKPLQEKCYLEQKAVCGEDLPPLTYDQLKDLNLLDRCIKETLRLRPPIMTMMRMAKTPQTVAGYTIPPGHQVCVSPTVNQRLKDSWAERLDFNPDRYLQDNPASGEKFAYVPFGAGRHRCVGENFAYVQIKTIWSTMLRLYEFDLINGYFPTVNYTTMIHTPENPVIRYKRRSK
Outline: (§1)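 Dhcr7-deficient Neuro2a cells (13000/well, 0.5% FBS medium) on predeposited compound, 24 h at 37 °C. Hoechst-stained and imaged to count cells. Lysed in methanol containing isotope-labelled sterol standards, derivatized with PTAD 20 min at RT, then isocratic C18 UPLC-MS/SRM. Remaining extract silylated with BSTFA for GC-MS, quantified against d7-cholesterol. Follow-up runs in triplicate.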

[2] = molecular target: T1, Lanosterol 14-alpha demethylase; test: Inhibition of 14 alpha demethylase in Dhcr7-deficient mouse Neuro2a cells assessed as decrease in desmosterol levels at 1 uM by LC-MS/GC-MS analysis; assay type: cell-based; outline: as §1
[3] = molecular target: T1, Lanosterol 14-alpha demethylase; test: Inhibition of 14 alpha demethylase in Dhcr7-deficient mouse Neuro2a cells assessed as decrease in 7-DHC levels at 1 uM by LC-MS/GC-MS analysis; assay type: cell-based; outline: as §1
[4] = Antiproliferative activity against Dhcr7-deficient mouse Neuro2a cells at 500 nM; assay type: cell-based; details: n2a, 0.5 µM
Outline: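 Dhcr7-deficient Neuro2a cells treated with compound; proliferation followed by Hoechst nuclear staining and automated microscope imaging with cell counts per well.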

[5] = molecular target: T1, Lanosterol 14-alpha demethylase; test: Inhibition of 14 alpha demethylase in Dhcr7-deficient mouse Neuro2a cells assessed as increase in cholesterol levels at 1 uM by LC-MS/GC-MS analysis; assay type: cell-based; outline: as §1
[6] = molecular target: T2, Delta(24)-sterol reductase (Mus musculus) (UniProt Q8VCH6); test: Inhibition of Dhcr24 in Dhcr7-deficient mouse Neuro2a cells assessed as increase in 7-dehydrodesmosterol levels at 1 uM by LC-MS/GC-MS analysis; assay type: cell-based; outline: as §1
T2 sequence (whole entry): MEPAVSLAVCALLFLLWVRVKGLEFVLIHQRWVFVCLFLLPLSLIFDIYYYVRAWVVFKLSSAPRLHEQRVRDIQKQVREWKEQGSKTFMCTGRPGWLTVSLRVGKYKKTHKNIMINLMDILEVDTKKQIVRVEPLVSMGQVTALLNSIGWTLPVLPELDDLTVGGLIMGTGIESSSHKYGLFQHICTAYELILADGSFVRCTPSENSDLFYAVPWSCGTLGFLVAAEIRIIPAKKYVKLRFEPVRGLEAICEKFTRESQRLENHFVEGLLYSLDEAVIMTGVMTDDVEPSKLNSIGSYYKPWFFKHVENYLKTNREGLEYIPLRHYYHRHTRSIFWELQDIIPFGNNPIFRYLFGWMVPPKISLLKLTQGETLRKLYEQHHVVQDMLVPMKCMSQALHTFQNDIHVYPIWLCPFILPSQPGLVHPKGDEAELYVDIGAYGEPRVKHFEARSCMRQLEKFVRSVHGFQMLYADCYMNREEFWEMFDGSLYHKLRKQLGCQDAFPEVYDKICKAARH

[7] = molecular target: 3-beta-hydroxysteroid-Delta(8),Delta(7)-isomerase (Homo sapiens) (UniProt Q15125); test: Inhibition of delta 8-7 isomerase in human SLOS fibroblasts assessed as decrease in 7-DHC levels at 10 nM after 5 days by LC-MS/GC-MS analysis
Outline: (§2)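 SLOS patient skin fibroblasts (passage 8–20) grown in 96-well plates in delipidated serum with compound for 5 days; three different SLOS lines. Sterols quantified by PTAD-derivatized UPLC-MS plus GC-MS; 7-DHC expressed as percentage of untreated cells.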

[8] = Cytotoxicity against human SLOS fibroblasts at 5 uM after 5 days by Cell Titer assay; assay type: cell-based; details: fibroblast, 120 h
[9] = molecular target: T2, Delta(24)-sterol reductase (Mus musculus); test: Inhibition of DR24 in Dhcr7-deficient mouse Neuro2a cells assessed as decrease in 7-DHC levels at 1 uM by LC-MS/GC-MS analysis; assay type: cell-based; outline: as §1
[10] = molecular target: T2, Delta(24)-sterol reductase (Mus musculus); test: Inhibition of C-24 reductase in Dhcr7-deficient mouse Neuro2a cells assessed as increase in desmosterol levels at 1 uM by LC-MS/GC-MS analysis; assay type: cell-based; outline: as §1
Fibroblast = test: Decrease in cholesterol levels in human SLOS fibroblasts at 10 nM after 5 days by LC-MS/GC-MS analysis; assay type: functional, cell-based; outline: as §2
[11] = molecular target: T3, Delta(24)-sterol reductase (Homo sapiens) (UniProt Q15392); test: Inhibition of DR24 in human SLOS fibroblasts assessed as decrease in 7-DHC levels at 10 nM after 5 days by LC-MS/GC-MS analysis; outline: as §2
T3 sequence (whole entry): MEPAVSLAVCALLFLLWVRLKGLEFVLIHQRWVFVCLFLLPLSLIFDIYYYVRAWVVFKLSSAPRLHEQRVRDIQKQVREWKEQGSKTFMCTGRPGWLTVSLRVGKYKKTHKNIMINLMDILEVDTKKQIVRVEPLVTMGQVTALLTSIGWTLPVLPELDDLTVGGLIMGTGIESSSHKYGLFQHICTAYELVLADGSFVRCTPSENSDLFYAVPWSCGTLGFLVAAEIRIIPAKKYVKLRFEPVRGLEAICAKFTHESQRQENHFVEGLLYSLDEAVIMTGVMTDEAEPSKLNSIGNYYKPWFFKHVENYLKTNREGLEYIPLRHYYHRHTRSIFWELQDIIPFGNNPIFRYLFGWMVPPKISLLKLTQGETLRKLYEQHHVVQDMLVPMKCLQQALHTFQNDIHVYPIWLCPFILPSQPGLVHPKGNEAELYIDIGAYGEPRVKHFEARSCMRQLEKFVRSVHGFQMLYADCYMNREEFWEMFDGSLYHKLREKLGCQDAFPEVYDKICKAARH

[12] = molecular target: T4, 3-beta-hydroxysteroid-Delta(8),Delta(7)-isomerase (Mus musculus) (UniProt P70245); test: Inhibition of delta 8-7 isomerase in Dhcr7-deficient mouse Neuro2a cells assessed as decrease in 7-DHC levels at 1 uM by LC-MS/GC-MS analysis; assay type: cell-based; outline: as §1
T4 sequence (whole entry): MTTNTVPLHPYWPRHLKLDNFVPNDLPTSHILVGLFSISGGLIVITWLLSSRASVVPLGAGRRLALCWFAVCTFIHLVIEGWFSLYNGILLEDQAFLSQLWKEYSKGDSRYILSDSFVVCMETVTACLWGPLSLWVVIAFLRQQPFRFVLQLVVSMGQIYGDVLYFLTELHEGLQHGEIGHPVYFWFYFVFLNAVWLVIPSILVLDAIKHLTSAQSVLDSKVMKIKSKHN

[13] = molecular target: T2, Delta(24)-sterol reductase (Mus musculus); test: Inhibition of DR24 in mouse Neuro2a cells assessed as decrease in 7-DHC levels at 1 uM by LC-MS/GC-MS analysis; assay type: cell-based
Outline: (§3)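 Control Neuro2a cells (10000/well, 0.5% FBS) on compound, 24 h. Hoechst cell count, then methanol lysis with labelled standards (d7-7-DHC, 13C3-desmosterol, 13C3-lanosterol), PTAD derivatization 20 min at RT, UPLC-MS SRM. GC-MS of silylated extract for further sterols.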

[14] = molecular target: T4, 3-beta-hydroxysteroid-Delta(8),Delta(7)-isomerase (Mus musculus); test: Inhibition of delta 8-7 isomerase in mouse Neuro2a cells assessed as decrease in 7-DHC levels at 1 uM by LC-MS/GC-MS analysis; assay type: cell-based; outline: as §3
[15] = molecular target: T2, Delta(24)-sterol reductase (Mus musculus); test: Inhibition of C-24 reductase in Dhcr7-deficient mouse Neuro2a cells assessed as increase in zymosterol levels at 1 uM by LC-MS/GC-MS analysis; assay type: cell-based; outline: as §1
[16] = molecular target: T4, 3-beta-hydroxysteroid-Delta(8),Delta(7)-isomerase (Mus musculus); test: Inhibition of delta 8-7 isomerase in Dhcr7-deficient mouse Neuro2a cells assessed as increase in zymostenol levels at 1 uM by LC-MS/GC-MS analysis; assay type: cell-based
Outline: (§4)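 Follow-up (verification) assay in 96-well plates, run as the 384-well screen, in triplicate, at varying compound concentrations. Cells counted by Hoechst imaging, washed with PBS, then lysed in MeOH with BHT/TPP and isotope standards (d7-Chol, d7-7-DHC, 13C3-Des, 13C3-Lan). Sterols derivatised with PTAD for 20 min at RT and quantified by C18 UPLC-MS (SRM). Remaining sample silylated with BSTFA and run on GC-MS, quantified against d7-Chol.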

[17] = molecular target: T4, 3-beta-hydroxysteroid-Delta(8),Delta(7)-isomerase (Mus musculus); test: Inhibition of delta 8-7 isomerase in Dhcr7-deficient mouse Neuro2a cells assessed as decrease in cholesterol levels at 1 uM by LC-MS/GC-MS analysis; assay type: cell-based; outline: as §4
[18] = molecular target: T4, 3-beta-hydroxysteroid-Delta(8),Delta(7)-isomerase (Mus musculus); test: Inhibition of delta 8-7 isomerase in Dhcr7-deficient mouse Neuro2a cells assessed as increase in zymosterol levels at 1 uM by LC-MS/GC-MS analysis; assay type: cell-based; outline: as §4

3-beta-hydroxysteroid-Delta(8),Delta(7)-isomerase (Homo sapiens), sequence (Q15125 whole entry): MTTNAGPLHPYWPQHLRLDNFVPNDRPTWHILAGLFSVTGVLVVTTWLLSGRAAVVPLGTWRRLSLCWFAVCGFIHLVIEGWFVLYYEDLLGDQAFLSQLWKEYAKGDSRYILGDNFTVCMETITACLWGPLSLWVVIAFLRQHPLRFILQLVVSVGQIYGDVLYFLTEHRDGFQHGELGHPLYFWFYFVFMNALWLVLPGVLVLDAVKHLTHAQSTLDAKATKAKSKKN

Compound: Oc1c(Cl)cc(Cl)c2cccnc12 [CHLOROXINE]
- inhibition (INH) [1]: Active
- inhibition (INH) [2]: Active
- inhibition (INH) [3]: Active
- Activity [4]: Toxic
- inhibition (INH) [5]: Active

Compound: Oc1c(Cl)cc(Cl)c(Cl)c1Cc1c(O)c(Cl)cc(Cl)c1Cl [HEXACHLOROPHENE]
- inhibition (INH) [1]: Active
- inhibition (INH) [2]: Active
- inhibition (INH) [3]: Active
- Activity [4]: Toxic
- inhibition (INH) [5]: Active

Compound: COc1ccc2c(c1)OC(C)(C)[C@@H](c1ccccc1)[C@@H]2c1ccc(OCCN2CCCC2)cc1 [LEVORMELOXIFENE]
- inhibition [6]: Active
- inhibition [7]: Active
- Activity [8]: Toxic
- inhibition [9]: Active
- inhibition [10]: Active
- Activity (Fibroblast): inactive
- inhibition [11]: Active
- inhibition [12]: Active

Compound: O=C(c1ccc(OCCN2CCCCC2)cc1)c1c(-c2ccc(O)cc2)sc2cc(O)ccc12 [RALOXIFENE]
- inhibition [7]: Active
- Activity [8]: Toxic
- inhibition [9]: Active
- inhibition [10]: Active
- Activity (Fibroblast): inactive
- Decrease in 7-DHC levels (active/inactive call) [13]: Active
- inhibition [11]: Active
- inhibition [12]: Active
- Activity (decrease in 7-DHC levels) [14]: Active
- inhibition [15]: Active

Compound: CC/C(=C(\c1ccccc1)c1ccc(OCCN(C)C)cc1)c1ccccc1 [TAMOXIFEN]
- inhibition [7]: Active
- inhibition [16]: Active
- Activity [8]: Toxic
- inhibition [17]: Active
- inhibition [18]: Active
- inhibition [9]: Active
- Activity (Fibroblast): inactive
- Decrease in 7-DHC levels (active/inactive call) [13]: Active
- inhibition [11]: Active
- inhibition [12]: Active
- Activity (decrease in 7-DHC levels) [14]: Active
